Legend:
[1] = test system: KB; assay: Cytotoxicity against human KB cells after 48 hrs by MTT assay; format: functional, cell-based
[2] = test system: A2780; assay: Cytotoxicity against human A2780 cells after 48 hrs by MTT assay; format: functional, cell-based; conditions: A2780, 48 h
[3] = test system: Bel-7402; assay: Cytotoxicity against human Bel7402 cells after 48 hrs by MTT assay; format: functional, cell-based; conditions: Bel-7402, 48 h
[4] = Cytotoxicity against estrogen receptor-negative human […] cells expressing p53 mutant after 48 hrs by SRB assay; format: functional, cell-based
Outline: (§1)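 Cell lines came from CCRC, Taiwan. Cells were seeded at about 5 × 10^3 per well and left overnight. They were then given serum-free medium containing 0-10 μM compound (0.08-10 μM serial dilutions) for 48 h at 37 °C. Cells were fixed with TCA (10% final), stained with SRB (0.4% final), and the dye was dissolved in 10 mM Tris with A515 read. IC50 was taken from a fitted log concentration-response curve.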

[5] = test system: A549; assay: Cytotoxicity against human A549 cells expressing wild type p53 after 48 hrs by SRB assay; format: functional, cell-based; conditions: A549, 48 h; outline: as §1
[6] = test system: HepG2; assay: Cytotoxicity against human HepG2 cells expressing wild type p53 after 48 hrs by SRB assay; format: functional, cell-based; conditions: HepG2, 48 h; outline: as §1
[7] = test system: HeLa; assay: Cytotoxicity against p53-deficient human HeLa cells after 48 hrs by SRB assay; format: functional, cell-based; outline: as §1
[8] = test system: HT-29; assay: Cytotoxicity against human HT-29 cells expressing p53 mutant after 48 hrs by SRB assay; format: functional, cell-based; conditions: HT-29, 48 h; outline: as §1
[9] = test system: AGS; assay: Cytotoxicity against human AGS cells expressing wild type p53 after 48 hrs by SRB assay; format: functional, cell-based; outline: as §1
[10] = test system: MCF7; assay: Cytotoxicity against estrogen receptor-positive human MCF7 cells expressing wild type p53 after 48 hrs by SRB assay; format: functional, cell-based; conditions: MCF7, 48 h; outline: as §1
[11] = Cytotoxicity against p53-deficient human Hep3B cells after 48 hrs by SRB assay; format: functional, cell-based, Hep 3B2; outline: as §1
[12] = test system: PC-3; assay: Cytotoxicity against p53-deficient human PC3 cells after 48 hrs by SRB assay; format: functional, cell-based; conditions: PC-3, 48 h; outline: as §1
[13] = test system: U-937; assay: Cytotoxicity against human U937 cells expressing p53 mutant after 48 hrs by SRB assay; format: functional, cell-based; conditions: U-937, 48 h
[14] = test system: THP-1; assay: Cytotoxicity against human THP1 cells expressing p53 mutant after 48 hrs by SRB assay; format: functional, cell-based; conditions: THP-1, 48 h
[15] = test system: K562; assay: Cytotoxicity against p53-deficient human K562 cells after 48 hrs by SRB assay; format: functional, cell-based; conditions: K562, 48 h

**Q.** With `CCn1cc(-c2nc3ccc([N+](=O)[O-])cc3s2)c(=O)c2cc(F)c(N3CCNCC3)nc21` as the molecule, how does the IC50 [1] read?
**A.** Its IC50 is 179 µM.

**Q.** And the IC50 [2]?
**A.** The IC50 was 200 µM.

**Q.** What about the IC50 [3] of the same molecule?
**A.** The IC50 was 24.6 µM.

**Q.** With `CCn1cc(-c2nc3ccccc3o2)c(=O)c2cc(F)c(Cl)cc21` as the molecule, how does the IC50 [1] read?
**A.** Its IC50 is 10.2 µM.

**Q.** And the IC50 [2]?
**A.** The IC50 was 78.4 µM.

**Q.** And the IC50 [3]?
**A.** Its IC50 is 28.9 µM.

**Q.** For `CCn1cc(-c2nc3ccc(Cl)cc3[nH]2)c(=O)c2cc(F)c(N3CCNCC3)nc21`, which IC50 [1] is on record?
**A.** Its IC50 is 10.3 µM.

**Q.** And the IC50 [2]?
**A.** The IC50 was 6.3 µM.

**Q.** What about the IC50 [3] of the same molecule?
**A.** The IC50 was 21.5 µM.

**Q.** Which results are given for `CCn1cc(-c2nc3ccccc3o2)c(=O)c2cc(F)c(N3CCNCC3)nc21`?
**A.** IC50 [1]: 11.7 µM; IC50 [2]: 15.3 µM; IC50 [3]: 16.8 µM

**Q.** What does the source list for `CCn1cc(-c2nc3ccc([N+](=O)[O-])cc3[nH]2)c(=O)c2cc(F)c(N3CCNCC3)cc21`?
**A.** IC50 [1]: 1.1 µM; IC50 [2]: 1.6 µM; IC50 [3]: 2.1 µM

**Q.** Which IC50 [1] does the source give for `CCn1cc(-c2nc3ccccc3s2)c(=O)c2cc(F)c(N3CCNC(C)C3)c(F)c21` (stereo unspecified) here?
**A.** The IC50 was 24.3 µM.

**Q.** What about the IC50 [2] of the same molecule?
**A.** Its IC50 is 9.8 µM.

**Q.** And the IC50 [3]?
**A.** The IC50 was 15 µM.

**Q.** For `CCn1cc(-c2nc3ccccc3[nH]2)c(=O)c2cc(F)c(N3CCNC(C)C3)c(F)c21` (stereo unspecified), which IC50 [1] is on record?
**A.** Its IC50 is 19.1 µM.

**Q.** And the IC50 [2]?
**A.** The IC50 was 11.6 µM.

**Q.** What about the IC50 [3] of the same molecule?
**A.** Its IC50 is 30.2 µM.

**Q.** With `CC[C@@]1(O)C(=O)OCc2c1cc1n(c2=O)Cc2cc3cc(O)ccc3nc2-1` [HYDROXYCAMPTOTHECIN] as the molecule, how does the IC50 [1] read?
**A.** The IC50 was 0.6 µM.

**Q.** What about the IC50 [2] of the same molecule?
**A.** Its IC50 is 0.7 µM.

**Q.** What about the IC50 [3] of the same molecule?
**A.** Its IC50 is 0.2 µM.

**Q.** For `CCn1cc(-c2nc3ccccc3[nH]2)c(=O)c2cc(F)c(N3CCNCC3)cc21`, which GI50 [4] is on record?
**A.** The GI50 was over 10 µM.

**Q.** And the IC50 [4]?
**A.** Its IC50 is over 10 µM.

**Q.** And the GI50 [5]?
**A.** The GI50 was 0.6 µM.

**Q.** What about the IC50 [5] of the same molecule?
**A.** The IC50 was 4.7 µM.

**Q.** What about the GI50 [6] of the same molecule?
**A.** The GI50 was over 10 µM.

**Q.** And the IC50 [6]?
**A.** Its IC50 is over 10 µM.

**Q.** And the IC50 [1]?
**A.** The IC50 was 10.5 µM.

**Q.** What about the IC50 [2] of the same molecule?
**A.** The IC50 was 0.8 µM.

**Q.** And the IC50 [3]?
**A.** Its IC50 is 27.4 µM.

**Q.** What about the GI50 [7] of the same molecule?
**A.** The GI50 was over 10 µM.

**Q.** And the IC50 [7]?
**A.** The IC50 was over 10 µM.

**Q.** And the GI50 [8]?
**A.** The GI50 was over 10 µM.

**Q.** And the IC50 [8]?
**A.** Its IC50 is over 10 µM.

**Q.** What about the GI50 [9] of the same molecule?
**A.** Its GI50 is 9.5 µM.

**Q.** And the IC50 [9]?
**A.** Its IC50 is over 10 µM.

**Q.** And the GI50 [10]?
**A.** Its GI50 is over 10 µM.

**Q.** And the IC50 [10]?
**A.** Its IC50 is over 10 µM.

**Q.** And the GI50 [11]?
**A.** Its GI50 is over 10 µM.

**Q.** What about the IC50 [11] of the same molecule?
**A.** Its IC50 is over 10 µM.

**Q.** And the GI50 [12]?
**A.** Its GI50 is over 10 µM.

**Q.** And the IC50 [12]?
**A.** The IC50 was over 10 µM.

**Q.** What about the IC50 [13] of the same molecule?
**A.** Its IC50 is over 10 µM.

**Q.** What about the IC50 [14] of the same molecule?
**A.** The IC50 was over 10 µM.

**Q.** And the IC50 [15]?
**A.** The IC50 was over 10 µM.

**Q.** With `CCn1cc(-c2nc3ccccc3[nH]2)c(=O)c2cc(F)c(N3CCN(C)CC3)cc21` as the molecule, how does the IC50 [1] read?
**A.** Its IC50 is 36.7 µM.

**Q.** What does the source list for `CCn1cc(-c2nc3ccc([N+](=O)[O-])cc3o2)c(=O)c2cc(F)c(N3CCNCC3)nc21`?
**A.** GI50 [4]: > 10 µM; IC50 [4]: > 10 µM; GI50 [5]: 2.1 µM; IC50 [5]: 7.3 µM; GI50 [6]: > 10 µM; IC50 [6]: > 10 µM; IC50 [1]: 1.8 µM; IC50 [3]: 3 µM; GI50 [7]: > 10 µM; IC50 [7]: > 10 µM; GI50 [8]: > 10 µM; IC50 [8]: > 10 µM; GI50 [9]: 2.3 µM; IC50 [9]: 4.4 µM; GI50 [10]: > 10 µM; IC50 [10]: > 10 µM; GI50 [11]: > 10 µM; IC50 [11]: > 10 µM; GI50 [12]: 5.8 µM; IC50 [12]: 9.8 µM; IC50 [13]: > 10 µM; IC50 [14]: > 10 µM; IC50 [15]: > 10 µM

**Q.** For `CCn1cc(-c2nc3ccc([N+](=O)[O-])cc3o2)c(=O)c2cc(F)c(Cl)cc21`, which IC50 [1] is on record?
**A.** Its IC50 is 0.5 µM.

**Q.** And the IC50 [3]?
**A.** Its IC50 is 1.8 µM.

**Q.** Which results are given for `CCn1cc(-c2nc3ccc([N+](=O)[O-])cc3[nH]2)c(=O)c2cc(F)c(N3CCNCC3)nc21`?
**A.** IC50 [1]: 22.4 µM; IC50 [2]: 12.4 µM; IC50 [3]: 10.8 µM

**Q.** With `CCn1cc(-c2nc3ccc(N)cc3[nH]2)c(=O)c2cc(F)c(N3CCNCC3)cc21` as the molecule, how does the GI50 [4] read?
**A.** The GI50 was over 10 µM.

**Q.** What about the IC50 [4] of the same molecule?
**A.** Its IC50 is over 10 µM.

**Q.** And the GI50 [5]?
**A.** Its GI50 is over 10 µM.

**Q.** And the IC50 [5]?
**A.** The IC50 was over 10 µM.

**Q.** What about the GI50 [6] of the same molecule?
**A.** Its GI50 is over 10 µM.

**Q.** What about the IC50 [6] of the same molecule?
**A.** The IC50 was over 10 µM.

**Q.** What about the IC50 [1] of the same molecule?
**A.** The IC50 was 35.4 µM.

**Q.** And the IC50 [2]?
**A.** Its IC50 is 51.5 µM.

**Q.** What about the IC50 [3] of the same molecule?
**A.** Its IC50 is 92.1 µM.

**Q.** What about the GI50 [7] of the same molecule?
**A.** The GI50 was over 10 µM.

**Q.** And the IC50 [7]?
**A.** Its IC50 is over 10 µM.

**Q.** What about the GI50 [8] of the same molecule?
**A.** The GI50 was over 10 µM.

**Q.** What about the IC50 [8] of the same molecule?
**A.** The IC50 was over 10 µM.

**Q.** What about the GI50 [9] of the same molecule?
**A.** Its GI50 is 7.8 µM.

**Q.** And the IC50 [9]?
**A.** The IC50 was 10 µM.

**Q.** What about the GI50 [10] of the same molecule?
**A.** The GI50 was over 10 µM.

**Q.** And the IC50 [10]?
**A.** The IC50 was over 10 µM.

**Q.** And the GI50 [11]?
**A.** The GI50 was over 10 µM.

**Q.** What about the IC50 [11] of the same molecule?
**A.** The IC50 was over 10 µM.

**Q.** What about the GI50 [12] of the same molecule?
**A.** Its GI50 is over 10 µM.

**Q.** What about the IC50 [12] of the same molecule?
**A.** The IC50 was over 10 µM.

**Q.** And the IC50 [13]?
**A.** The IC50 was over 10 µM.

**Q.** And the IC50 [14]?
**A.** Its IC50 is 10 µM.

**Q.** And the IC50 [15]?
**A.** The IC50 was over 10 µM.

— ChEMBL document CHEMBL1153527, “Discovery of a novel series of quinolone and naphthyridine derivatives as potential topoisomerase I inhibitors by scaffold modification” (J Med Chem, 2009)
